The source of these data is ChEMBL document CHEMBL1649308, “Affinity of the new cephalosporin CXA-101 to penicillin-binding proteins of Pseudomonas aeruginosa” (Antimicrob Agents Chemother, 2010).

Each structure is given as a SMILES string. In brackets after ≈: the same amount, converted by molar mass. Activity calls are given as the source filed them. The calls are words filed in the database; no cut-off is given here.

Test [1] deals with Pseudomonas aeruginosa. Description: Induction of ampC mRNA expression in Pseudomonas aeruginosa PAO1 at 0.25 X MIC relative to untreated control. The format is functional. In outline:
(§1)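 Cells were exposed for 3 h to subinhibitory drug (1/2 or 1/4 MIC), alongside untreated cells. RNA was taken from log-phase LB cultures and DNase-treated (2 U, 30 min, 37°C). ampC mRNA was measured by real-time RT-PCR and normalized to rpsL. Values are the mean relative expression from at least three independent duplicate experiments.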

Test [2] in a line: Inhibition of Pseudomonas aeruginosa PAO1 PBP5/6 by SDS-PAGE. In outline: (§2)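 Membranes were prepared from late-log (OD600 1) LB cultures by sonication and two rounds of 150,000 × g ultracentrifugation in 20 mM KH2PO4-140 mM NaCl, pH 7.5. Membranes were preincubated 30 min at 37°C with drug (0.0156–2 μg/ml), then labeled with 25 μM Bocillin FL. Samples were run on SDS-PAGE and read by fluorescence (ex 488/em 530 nm). IC50 values come from triplicate experiments.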

Test [3] concerns Pseudomonas aeruginosa. Description: Bactericidal activity against Pseudomonas aeruginosa PAO1 assessed as reduction in viable bacterial count at MIC after 8 hrs by time-kill analysis. The format is functional. In outline: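 Overnight MHB cultures were diluted 1/100 and grown at 37°C, 180 rpm to OD600 0.2. Flasks of MHB with 0, 0.5×, 1×, 2× or 4× MIC were inoculated to OD600 0.01 (ca. 10^7 CFU/ml). Viable counts were followed over 8 h by plating serial dilutions on MH agar, with OD600 also read. Values are the mean ± SD of triplicate runs.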

The nature of test [4]: Inhibition of Pseudomonas aeruginosa PAO1 PBP1b by SDS-PAGE. In outline:
as §2

Test [5] is described as follows: Inhibition of Pseudomonas aeruginosa PAO1 PBP1c by SDS-PAGE. In outline:
as §2

Test [6] deals with Pseudomonas aeruginosa. Description: Induction of ampC mRNA expression in Pseudomonas aeruginosa PAO1 at 0.5 X MIC relative to untreated control. The format is functional. The method, boiled down:
as §1

The nature of test [7]: Inhibition of Pseudomonas aeruginosa PAO1 PBP3 by SDS-PAGE. The method, boiled down: as §2
Test [8] can be described thus: Inhibition of Pseudomonas aeruginosa PAO1 PBP2 by SDS-PAGE. In outline:
as §2

Test [9] has as its system Pseudomonas aeruginosa. Description: Antimicrobial activity against Pseudomonas aeruginosa PAO1 assessed as appearance of long filaments at 0.5 X MIC after 2 hrs by Live/dead cell viability assay. It is filed as functional, organism-based.
Test [10] concerns Pseudomonas aeruginosa. The experiment in a line: Antimicrobial activity against Pseudomonas aeruginosa PAO1 by broth microdilution method. It is filed as functional. The method, boiled down: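 MICs against strain PAO1 by standard CLSI broth microdilution (M100-S18).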
Test [11] in a line: Inhibition of Pseudomonas aeruginosa PAO1 PBP4 by SDS-PAGE. The method, boiled down: as §2
Test [12] relates to Pseudomonas aeruginosa. Description: Antimicrobial activity against Pseudomonas aeruginosa PAO1 at 4 X MIC after 8 hrs by Live/dead cell viability assay. The format is functional, organism-based.
Test [13] concerns Pseudomonas aeruginosa. The experiment in a line: Bactericidal activity against Pseudomonas aeruginosa PAO1 assessed as reduction in viable bacterial count at 2 X MIC after 8 hrs by time-kill analysis. It is filed as functional. The method, boiled down: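 PAO1 grown overnight in Mueller-Hinton broth, diluted 1/100 and grown at 37°C, 180 rpm to mid-log phase (OD600 0.2). Then inoculated into MHB with 0, 0.5×, 1×, 2× or 4× MIC to an initial OD600 of 0.01 (ca. 10^7 CFU/ml). Viable counts taken by plating serial dilutions on MH agar over 8 h. Triplicate experiments, mean ± SD.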

The subject of test [14] is Pseudomonas aeruginosa. Description: Induction of ampC mRNA expression in Pseudomonas aeruginosa PAO1 at 50 ug/ml relative to untreated control. It is filed as functional. In outline:
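The inducer was given at 50 μg/ml for 3 h, with an untreated comparison. RNA from log-phase LB cultures was DNase-treated, and ampC expression was quantified by real-time RT-PCR normalized to rpsL. Values are the mean of at least three independent duplicate experiments.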

The term IC50 denotes the concentration that gives 50% inhibition. As a reminder, the MIC is the least concentration at which growth counts as inhibited. As for `Cn1c(N)c(NC(=O)NCCN)c[n+]1CC1=C(C(=O)O)N2C(=O)[C@@H](NC(=O)/C(=N\OC(C)(C)C(=O)[O-])c3nsc(N)n3)[C@H]2SC1` [CEFTOLOZANE], the “fold change (FC)” value in the test on Pseudomonas aeruginosa [1] is reported as 1.6; in the test on Pseudomonas aeruginosa [3], >3; in the test on Pseudomonas aeruginosa [6], 1.3. For the same molecule, the half-maximal inhibitory concentration (IC50) in [2] is > 2 µg/mL; in test [4] it was 0.07 µg/mL (≈ 0.105 µM); in test [5] it was 0.64 µg/mL (≈ 0.96 µM); in [7], 0.02 µg/mL (≈ 0.03 µM); in test [8], 1.36 µg/mL (≈ 2.04 µM); in test [11] it was 0.29 µg/mL (≈ 0.435 µM). Also, the result with Pseudomonas aeruginosa [9] and in the test with Pseudomonas aeruginosa [12] was Active. In the test on Pseudomonas aeruginosa [10], the MIC stood at 0.5 µg/mL (≈ 0.75 µM).
`CC(C)(O/N=C(\C(=O)N[C@@H]1C(=O)N2C(C(=O)[O-])=C(C[n+]3ccccc3)CS[C@H]12)c1csc(N)n1)C(=O)O` [CEFTAZIDIME]: the “fold change (FC)” value in the test with Pseudomonas aeruginosa [1] and in the test on Pseudomonas aeruginosa [6] was 1.2 each time. For the same molecule, the 50% inhibitory concentration (IC50) in test [2] was > 2 µg/mL; in test [4] it was 0.12 µg/mL (≈ 0.22 µM); in test [5] it was > 2 µg/mL; in test [7] it was 0.04 µg/mL (≈ 0.0732 µM); in test [8] it was > 2 µg/mL; in test [11], 1.23 µg/mL (≈ 2.25 µM). Further, the Activity with Pseudomonas aeruginosa [13] is given as >3. In addition, the outcome in the test on Pseudomonas aeruginosa [9] and in the test on Pseudomonas aeruginosa [12] was Active. For the same molecule, it took 1 µg/mL (≈ 1.83 µM) to inhibit growth in the test on Pseudomonas aeruginosa [10] (MIC).
As for `C[C@@H](O)[C@H]1C(=O)N2C(C(=O)O)=C(SCCNC=N)C[C@H]12` [IMIPENEM ANHYDROUS], the “fold change (FC)” value with Pseudomonas aeruginosa [1] is on record as 193.2; in the test with Pseudomonas aeruginosa [6], 269.5. In addition, the concentration for half-maximal inhibition (IC50) in test [2] stood at 0.2 µg/mL (≈ 0.668 µM); in test [4], 0.13 µg/mL (≈ 0.434 µM); in test [5], 0.08 µg/mL (≈ 0.267 µM); in [7], 0.12 µg/mL (≈ 0.401 µM); in [8] it was 0.08 µg/mL (≈ 0.267 µM); in [11] it was 0.02 µg/mL (≈ 0.0668 µM). The result with Pseudomonas aeruginosa [9] and with Pseudomonas aeruginosa [12] was Active. In the test on Pseudomonas aeruginosa [10], this molecule returned an MIC of 1 µg/mL (≈ 3.34 µM).
Regarding `CO[C@@]1(NC(=O)Cc2cccs2)C(=O)N2C(C(=O)O)=C(COC(N)=O)CS[C@@H]21` [CEFOXITIN], in the test on Pseudomonas aeruginosa [14], the “fold change (FC)” value is 50.
